# How the values were obtained:
# Assay type in all cases: cell-based
# Cannabinoid receptor 2 [1] = target: T1, Cannabinoid receptor 2 (Homo sapiens, UniProt P34972); assay: Displacement of [3H]-WIN 55,212-2 from human CB2 receptor expressed in human HEK293 cells after 90 mins by radioligand assay
# Cannabinoid receptor 1 [2] = target: T2, Cannabinoid receptor 1 (Homo sapiens, UniProt P21554); assay: Displacement of [3H]-CP-55,940 from human CB1 receptor expressed in human HEK293 cells at 10 uM after 90 mins by radioligand assay
# T2 sequence (P21554 whole entry): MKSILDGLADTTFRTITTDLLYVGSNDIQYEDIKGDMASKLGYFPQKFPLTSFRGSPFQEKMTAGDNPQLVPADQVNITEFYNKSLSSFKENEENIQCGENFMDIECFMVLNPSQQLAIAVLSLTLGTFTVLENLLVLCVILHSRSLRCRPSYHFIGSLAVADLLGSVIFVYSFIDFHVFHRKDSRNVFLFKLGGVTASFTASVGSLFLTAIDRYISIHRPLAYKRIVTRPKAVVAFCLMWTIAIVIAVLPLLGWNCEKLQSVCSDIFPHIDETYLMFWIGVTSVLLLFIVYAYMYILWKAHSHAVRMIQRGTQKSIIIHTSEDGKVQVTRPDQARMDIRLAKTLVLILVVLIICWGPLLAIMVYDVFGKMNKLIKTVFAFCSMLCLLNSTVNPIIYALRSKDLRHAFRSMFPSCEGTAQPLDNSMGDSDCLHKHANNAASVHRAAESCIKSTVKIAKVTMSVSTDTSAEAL
# In short: (§1)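 Percent displacement of [3H]-CP 55,940 (0.5 nM) from human recombinant CB1 in HEK-293 cell membranes (Bmax 2.5 pmol/mg protein), with a single inhibitor concentration of 1 or 10 µM. Incubation was 90 min at 30 °C, and nonspecific binding was defined with 10 uM WIN 55212-2.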
# Cannabinoid receptor 1 [3] = target: T2, Cannabinoid receptor 1; assay: Displacement of [3H]-CP-55,940 from human CB1 receptor expressed in human HEK293 cells after 90 mins by radioligand assay
# In short: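 Membranes from HEK-293 cells transfected with human recombinant CB1 (Bmax 2.5 pmol/mg protein) were incubated with 0.14 nM [3H]-CP-55,940 (Kd 0.18 nM) and increasing compound concentrations for 90 min at 30 °C. Nonspecific binding was defined with 10 uM WIN 55212-2. Ki was calculated from IC50 by Cheng–Prusoff.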
# Cannabinoid receptor 2 [4] = target: T1, Cannabinoid receptor 2; assay: Displacement of [3H]-WIN 55,212-2 from human CB2 receptor expressed in human HEK293 cells at 10 uM after 90 mins by radioligand assay
# Cannabinoid receptor 2 [5] = target: T1, Cannabinoid receptor 2; assay: Displacement of [3H]-WIN 55,212-2 from human CB2 receptor expressed in human HEK293 cells at 1 uM after 90 mins by radioligand assay
# Cannabinoid receptor 1 [6] = target: T2, Cannabinoid receptor 1; assay: Displacement of [3H]-CP-55,940 from human CB1 receptor expressed in human HEK293 cells at 1 uM after 90 mins by radioligand assay; in short: as §1
# T1 sequence (P34972 whole entry): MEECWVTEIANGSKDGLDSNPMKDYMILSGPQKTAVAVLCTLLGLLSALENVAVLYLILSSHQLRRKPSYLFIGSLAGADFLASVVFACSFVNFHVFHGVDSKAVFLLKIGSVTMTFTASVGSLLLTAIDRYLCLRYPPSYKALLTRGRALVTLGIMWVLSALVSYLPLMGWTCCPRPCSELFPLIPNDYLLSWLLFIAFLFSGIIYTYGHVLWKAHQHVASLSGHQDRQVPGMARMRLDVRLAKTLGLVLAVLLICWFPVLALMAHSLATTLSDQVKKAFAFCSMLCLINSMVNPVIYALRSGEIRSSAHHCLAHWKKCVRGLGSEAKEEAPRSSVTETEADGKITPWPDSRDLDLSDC
smiles,measurement,setting,value
CC1(C)C(C(=O)c2cn(CC3CCOCC3)c3c(CC4CCOCC4)c4c(cc23)OCO4)C1(C)C,Ki,Cannabinoid receptor 2 [1]; read-out: pKi (converted),0.00102 µM
CCOC(=O)/C(=C/c1cn(CCN2CCCCC2)c2ccccc12)C(=O)c1ccccc1,Activity,Cannabinoid receptor 1 [2],25.1%
same,IC50,Cannabinoid receptor 1 [3],> 10 µM
same,Ki,Cannabinoid receptor 1 [3],> 10 µM
same,Activity,Cannabinoid receptor 2 [4],70.8%
same,IC50,Cannabinoid receptor 2 [1],5.48 µM
same,Ki,Cannabinoid receptor 2 [1]; read-out: Ki,1.39 µM
CCOC(=O)/C(=C/c1cn(CCN2CCOCC2)c2ccccc12)C(=O)c1ccccc1,Activity,Cannabinoid receptor 1 [2],43.2%
same,IC50,Cannabinoid receptor 1 [3],> 10 µM
same,Ki,Cannabinoid receptor 1 [3],> 10 µM
same,Activity,Cannabinoid receptor 2 [4],66%
same,IC50,Cannabinoid receptor 2 [1],6.22 µM
same,Ki,Cannabinoid receptor 2 [1]; read-out: Ki,1.58 µM
N#C/C(=C\c1cn(CCN2CCCCC2)c2ccccc12)S(=O)(=O)c1ccccc1,Activity,Cannabinoid receptor 1 [2],83%
same,Activity,Cannabinoid receptor 2 [4],101%
same,Ki,Cannabinoid receptor 2 [1]; read-out: Ki,0.0075 µM
N#C/C(=C\c1cn(CCN2CCOCC2)c2ccccc12)S(=O)(=O)c1ccccc1,Activity,Cannabinoid receptor 2 [5],95.9%
same,IC50,Cannabinoid receptor 1 [3],0.155 µM
same,Ki,Cannabinoid receptor 1 [3],0.062 µM
same,Activity,Cannabinoid receptor 1 [6],85%
same,IC50,Cannabinoid receptor 2 [1],0.0401 µM
same,Ki,Cannabinoid receptor 2 [1]; read-out: Ki,0.0102 µM

# From ChEMBL document CHEMBL1833961, “Homology modeling in tandem with 3D-QSAR analyses: a computational approach to depict the agonist binding site of the human CB2 receptor” (Eur J Med Chem, 2011)
